Drawing on the array DNA melting data of Ke et al. (doi:10.1101/2024.01.08.574731), this text covers folding enthalpy and Tm for 37 sequences.

A short description of data set [1]: folding enthalpy; higher = less favourable; fluorescence melt of hairpins on a sequencing array, two-state fit. The conditions noted are these: sodium 0.088 M. In a few lines:
(§1)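 Library hairpins on a sequenced MiSeq flow cell carried annealed Cy3 and quencher oligos, and their Cy3 fluorescence was imaged in 50 mM Na-HEPES pH 8.0 with 25 mM NaCl, in 2.5 °C steps up to 60 °C. Signals were normalised to Cy3 before quenching and to control constructs. Melting temperature and folding enthalpy were obtained from bootstrapped two-state fits, combined by inverse-variance weighting across four replicates, and the fitted temperatures were then raised by 9.35 °C to match UV melts.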

The nature of data set [2]: melting temperature; fluorescence melt of hairpins on a sequencing array, two-state fit, raised by 9.35 °C to match UV melts. To be noted: sodium 0.088 M. In short, it runs like this: as §1

Regarding GTCTGGGGAAACCTGGAC (((..((....))..))), the folding enthalpy in data set [1] was -23.9 kcal/mol. In addition, the Tm in data set [2] was found to be 41 °C.
GCGGAGCGAAAGCGCGGC ((.(.((....)).).)): the folding enthalpy in data set [1] was -15.3 kcal/mol. Moreover, the Tm in data set [2] was determined as 58.6 °C.
The like results for GGGCAGGGAAACCTACCC (((.(((....))).))) were, in that order, -29.2 kcal/mol and 45.5 °C.
Take GCTAAGGGAAACTTTGGC ((.((.(....).)).)): the folding enthalpy in data set [1] was -10.8 kcal/mol. The Tm in data set [2] came out at 27.9 °C.
For GCTGCGCGAAAGCCTAGC (((..((....))..))), the folding enthalpy in data set [1] was -15.7 kcal/mol. Further, the Tm in data set [2] stood at 42.4 °C.
As for GCACTAGGAAACTAGCGC ((.((((....)))).)), the folding enthalpy in data set [1] was -33.4 kcal/mol. Moreover, the Tm in data set [2] was 45.5 °C.
Take GCGGGCGAAAGCCTCGC ((((((....))).))): the folding enthalpy in data set [1] was -21.9 kcal/mol. Besides, the Tm in data set [2] came out at 66.3 °C.
With TTCACGAAAGTGAA (((((....))))), the folding enthalpy in data set [1] was -19.2 kcal/mol. For the same sequence, the Tm in data set [2] is 51 °C.
Consider GATCTACCTCTAGATC ((((((....)))))), for which the folding enthalpy in data set [1] was -36.3 kcal/mol. For the same sequence, in data set [2], the Tm was found to be 37.8 °C.
Regarding GTGAACGGAAACGTCCAC (((.(((....))).))), in data set [1], the folding enthalpy was -31.9 kcal/mol. Also, the Tm in data set [2] was 45.1 °C.
For the sequence GGTTGAGGAAACCCAACC (((((.(....).))))), the folding enthalpy in data set [1] was -39.4 kcal/mol. For the same sequence, the Tm in data set [2] was found to be 45.2 °C.
In the case of CGTCCGGAAACGGTAACG ((((((....)))..))), in data set [1], the folding enthalpy was -25.1 kcal/mol. Further, the Tm in data set [2] came out at 37.8 °C.
Regarding GACGTGGGAAACCACATC ((.((((....)))).)), the folding enthalpy in data set [1] was -17.4 kcal/mol. For the same sequence, in data set [2], the Tm turned out to be 34.5 °C.
Turning to GGATAGGGAAACCTACCC ((.((((....)))).)), the folding enthalpy in data set [1] is -21.9 kcal/mol. The Tm in data set [2] stood at 35.2 °C.
For GACCAGCGAAAGCTTGTC (((.(((....))).))), the folding enthalpy in data set [1] was -24 kcal/mol. Also, in data set [2], the Tm stood at 47.8 °C.
For GATCGGGGTTCCGATC ((((((....)))))), the folding enthalpy in data set [1] was -36.9 kcal/mol. The Tm in data set [2] was determined as 59 °C.
GTTCGTGGAAACATGAGC (.((.((....)).)).): the folding enthalpy in data set [1] was -18.1 kcal/mol. Besides, the Tm in data set [2] was 31.6 °C.
On to GTTTGCGGAAACGTGAAC (((..((....))..))), for which the folding enthalpy in data set [1] is -30.7 kcal/mol. Besides, in data set [2], the Tm amounted to 41.2 °C.
For GCAATCGAAAGATATTGC ((((((....)))..))), the folding enthalpy in data set [1] was -18.7 kcal/mol. Moreover, the Tm in data set [2] worked out at 35.5 °C.
On to TTGATGAAAATCAA (((((....))))), for which the folding enthalpy in data set [1] is -13.4 kcal/mol. Also, the Tm in data set [2] came to 32.8 °C.
The like results for GAGCTAGGAAACTAGTTC ((.((((....)))).)) were, in that order, -26.8 kcal/mol and 37.2 °C.
The like results for GATCCCCTCTGGGATC ((((((....)))))) were, in that order, -29 kcal/mol and 60.3 °C.
As to GCAGGCGAAAGCCCATGC ((((((....)))..))), the folding enthalpy in data set [1] is -13.2 kcal/mol. In addition, the Tm in data set [2] is 41.4 °C.
As to GCAACAGGAAACTGTCGC ((.((((....)))).)), in data set [1], the folding enthalpy was -32.1 kcal/mol. Besides, in data set [2], the Tm amounted to 44.2 °C.
Regarding GGACTCGGAAACGAGCCC ((.((((....)))).)), the folding enthalpy in data set [1] is -34.7 kcal/mol. In data set [2], the Tm is 53.5 °C.
As to GACTCCGAAAGGACGGTC ((((((....)))..))), the folding enthalpy in data set [1] was -17.9 kcal/mol. Further, the Tm in data set [2] amounted to 35.3 °C.
In the case of GGCTAGGGAAACTTGGCC (((.(.(....).).))), in data set [1], the folding enthalpy is -25.9 kcal/mol. The Tm in data set [2] worked out at 40.6 °C.
For GCGCACCGAAAGGTTCGC (((.(((....))).))), the folding enthalpy in data set [1] was -40.3 kcal/mol. Further, in data set [2], the Tm turned out to be 61.4 °C.
On to GCACAGCGAAAGCGGCGC ((.(.((....)).).)), for which, in data set [1], the folding enthalpy was -28.6 kcal/mol. Moreover, the Tm in data set [2] came to 63.7 °C.
The like results for GTGCCTACGAAAGTACAC (((..(((....)))))) were, in that order, -4.56 kcal/mol and 37.8 °C.
For GTTTTTGAAAAAAAAC ((((((....)))))), in that order: -27.3 kcal/mol and 43.3 °C.
For the sequence GTAACCGGAAACGGTTGC (.(((((....))))).), in data set [1], the folding enthalpy is -31.8 kcal/mol. The Tm in data set [2] was 53.1 °C.
GATCACGGCGTGATC ((((((...)))))): the folding enthalpy in data set [1] is -38 kcal/mol. The Tm in data set [2] is 61.3 °C.
The like results for GTGCTAGGAAACCAGCAC (((((.(....).))))) were, in that order, -37 kcal/mol and 49.9 °C.
On to GATCTGAGCTCAGATC ((((((....)))))), for which the folding enthalpy in data set [1] was -51.6 kcal/mol. The Tm in data set [2] stood at 55.6 °C.
The like results for GGCTACGAAAGTATAGCC ((((((....)))..))) were, in that order, -25.1 kcal/mol and 49.9 °C.
In the case of GCAGACGAAAGTCCTGC ((((((....))).))), in data set [1], the folding enthalpy is -23.8 kcal/mol. Also, the Tm in data set [2] was found to be 52.9 °C.
